Test results reported in ChEMBL document CHEMBL4513216, “Probing the Open Global Health Chemical Diversity Library for Multistage-Active Starting Points for Next-Generation Antimalarials” (ACS Infect Dis, 2020).

Assay: Toxicity liver stage against HepG2, at 10uM
Type: cell-based
Design: test concentration 10 uM, cell line HepG2-A16-CD81EGFP
Conditions: human, HepG2-A16-CD81EGFP cells; read-out: INHIBITION
Outline: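 Uninfected HepG2-A16-CD81EGFP cells, 3 × 10^3 per well, 1536-well, plated on prespotted compound at 10 μM final, parasite-free screening media added to match infected plates; puromycin 10 μM positive, DMSO 0.5% negative; run in parallel with 48 h PbLuc assay at 37 °C, 5% CO2; viability by CellTiter-Glo luminescence, normalized to controls.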

| SMILES | cytotoxicity at 10 µM [%] |
| --- | --- |
| Cn1cc(C[C@H]2[C@H](O)CCN2C(=O)C2CCCC2)cn1 | -3.49 |
| CCN(CC)CC(=O)N1CCN(CCc2ccncc2)CC1 | -44.7 |
| COCC(NC(=O)c1ccc(O)nc1)c1ccc(C)o1 (stereo unspecified) | 4.96 |
| Cc1nc(NCC2CC2)nc2c1COCC21CCN(S(=O)(=O)C2CC2)C1 (stereo unspecified) | -84.8 |
| Cc1cc(C(=O)N2CCCC(c3nc(C)no3)C2)on1 (stereo unspecified) | 6.93 |
| O=C1C[C@H]2[C@H](CCN2Cc2ccccn2)N1CC1CC1 | 5.8 |
| Cc1cc(N(C)CCCn2cccn2)nc(N)n1 | 0.423 |
| CCCc1cc(N(CCOC)CC(F)F)n2ncnc2n1 | 4.81 |
| CNc1nc2c(s1)C(c1cc(Cl)ccc1F)CC(=O)N2 (stereo unspecified) | 10.3 |
| Cc1ccc(C2=CCN(C(=O)C3CCN(C)C(=O)C3)CC2)cc1 (stereo unspecified) | -12.1 |
| Cc1nn(C)cc1C(=O)N1CCC(C(=O)c2nc3ccccc3s2)CC1 | 8.12 |
| CCOCCCC(=O)N1CCN(c2cccc(OC)c2)C(C)C1 (stereo unspecified) | 0.0272 |
| COC[C@]12COC[C@H]1CN(Cc1ccc3ccccc3n1)C2 | 11.9 |
| Cn1cc(CN2CCC(F)(F)C3(CCN(c4cccc(F)c4)C3)C2)cn1 (stereo unspecified) | 45.9 |
| COc1ncc(NCc2cccc(C#N)c2)cc1C(N)=O | 5.85 |
| CCNC(=O)C1(Cc2cc(-c3ccccc3)no2)CCCN(C(C)=O)C1 (stereo unspecified) | 15.9 |
| Cn1nc(C(=O)N2CCOCC2)cc1C(=O)Nc1cc(Cl)cc(Cl)c1 | 27.9 |
| O=C([C@H]1CN(Cc2ccc(F)cc2)C[C@H]2OCC[C@@H]12)N1CCCO1 | 7.77 |
| CN(CCCN1CCCCCC1)C(=O)c1ccccc1NCC(=O)O | -4.84 |

| SMILES | cytotoxicity at 10 µM [%] |
| --- | --- |
| CCN1CCC(NC(=O)CN2CCCC2Cn2nc(C)nc2C)CC1 (stereo unspecified) | -12.7 |
| Cc1nc(N2CCCC2)ccc1NCc1ccccn1 | 5.13 |
| Cc1cc(C)n(-c2cncc(NCCNS(C)(=O)=O)n2)n1 | -3.98 |
| CC(=O)c1ccc(N2CCC3(CCC(=O)N(CCCO)C3)CC2)nc1 | 4.81 |
| Cc1[nH]c2c(F)cccc2c1CC(=O)NCc1csc(N(C)C)n1 | -1.43 |
| O=C(NCC(O)COc1ccccc1)Nc1nncs1 (stereo unspecified) | 0.555 |
| Cc1noc(C)c1C(=O)N[C@@H]1CCC[C@@H](Oc2ccccc2)[C@@H]1O | 4.72 |
| O=C1CC(N(C(=O)c2ccc(Cl)c(Cl)c2)C2CC2)C(=O)N1 (stereo unspecified) | 0.0791 |
| Cc1cc(C)n(CC2CN(CCc3ccncc3)CCO2)n1 (stereo unspecified) | 0.347 |
| O=C(CN1CCOCC1)Nc1ncc(Br)cc1Br | 10.2 |
| CCNC(=O)NC[C@H]1COCc2nc3cc(OC)ccc3n21 | -2.3 |
| CCS(=O)(=O)N1CCOC2(CCCN(c3cccc(C#N)c3)C2)C1 (stereo unspecified) | 0.341 |
| Cc1cnn(CC2CCCCN2Cc2nnc(C3CC3)n2C)c1 (stereo unspecified) | 2.36 |
| O=C(NCc1ccncc1)N1CCSCC1CCO (stereo unspecified) | 2.3 |
| CCn1nc(C)c(CNC(=O)c2cn(CCC3CCCCN3)nn2)c1C (stereo unspecified) | -1.96 |
| OC1CCN(CCCNc2ncccn2)CC1 | 2.68 |
| CC(C)c1cc(NCc2csc(N(C)C)n2)nc(N)n1 | 31.8 |
| Cc1cnn(CC2CN(CC(=O)Nc3nccs3)CCO2)c1 (stereo unspecified) | -7.51 |
| Cc1cc2c(cc1Cl)C=CC1(CCN(CC(=O)N3CCCC3)CC1)O2 | -8.05 |

| SMILES | cytotoxicity at 10 µM [%] |
| --- | --- |
| Cc1cc(C)n2ncc(CN3CCC(n4cc(CCO)nn4)CC3)c2n1 | 6.59 |
| Cc1cc(CN2CC[C@H]3C(=O)N(c4ccsc4)CCO[C@H]3C2)no1 | -69.2 |
| Cc1cc(C)c(C(=O)N2CCN(c3ncccc3C#N)CC2)c(=O)[nH]1 | -3.28 |
| COCCNC(=O)NCCc1ccn(-c2ccccc2)n1 | -0.0722 |
| COc1ccc(CN(C)C(=O)NC(C)c2nncn2C)cc1F (stereo unspecified) | -2.85 |
| CCN(CC)S(=O)(=O)c1cccc(C(=O)N(C)Cc2ccsc2)c1 | -6.8 |
| O=C(NCCc1csc(-c2cccnc2)n1)c1cnn2c1CCCC2 | 3.41 |
| CC(=O)N1CCN(C(=O)c2[nH]nnc2Nc2ccccc2F)CC1 | 2.1 |
| N#Cc1cccc(N2CCCC3(C2)CN(c2nncs2)CCO3)c1 (stereo unspecified) | 0.922 |
| CCc1cccc2cc(CNCCOC)c(=O)[nH]c12 | 1.47 |
| CN(CC(=O)Nc1ccc(Br)cn1)C(=O)Cc1ccc(O)cc1 | -0.0241 |
| CCCN1CCCC2(CCN(c3nccc(OC)n3)C2)C1=O (stereo unspecified) | -4.74 |
| CCS(=O)(=O)N1Cc2c(Cn3cccc3)nn(C(C)C)c2C1 | 13.6 |
| COC(=O)N1CC2(CCNCC2)c2cc(Cl)ccc21 | 7.71 |
| COCC(O)CNC(=O)Nc1ccc(Cl)cc1-n1cccc1 (stereo unspecified) | -6.93 |
| O=C(NCC1CC1)C1CSCN1S(=O)(=O)c1cccc(F)c1 (stereo unspecified) | -14.3 |
| Cc1cc(C)n(C2CN(CCC(N)=O)C2)n1 | -5.04 |
| O=C(Cc1cccs1)N1CCC2(CC1)COCCN2CC1CC1 | 4.98 |
